ChEMBL document CHEMBL1152497, “Ligand-based design and synthesis of novel sodium channel blockers from a combined phenytoin-lidocaine pharmacophore” (Bioorg Med Chem, 2009)
Where a name gives a salt, the structure may show the parent alone. Active and inactive are the calls of the source. The calls are words filed in the database; no cut-off is given here.

Key:
[1] = Displacement of [3H]-BTX-B from neuronal voltage-gated sodium channel in rat cerebral cortex synaptoneurosomes; type: tissue-based
Procedure, shortened: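 Rat forebrain membranes incubated with [3H]-batrachotoxin (30–60 Ci/mmol) in 50 mM HEPES pH 7.4 with 130 mM choline chloride, 37 °C, 60 min. Stopped by rapid vacuum filtration onto glass fiber filters, and filter radioactivity compared with control. Percent inhibition at 5–7 concentrations spanning the IC50, each in triplicate. IC50 by Probit analysis of the concentration versus percent binding curve. Aconitine 1 μM as positive control.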

Rattus norvegicus = species: Rattus norvegicus; assay: Displacement of [3H]-BTX-B from neuronal voltage-gated sodium channel in rat cerebral cortex synaptoneurosomes at 40 uM; type: tissue-based
Procedure, shortened: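 Single-concentration screen at 40 μM. Rat forebrain membranes with [3H]-batrachotoxin (30–60 Ci/mmol) in 50 mM HEPES pH 7.4 containing 130 mM choline chloride, 37 °C for 60 min. Rapid vacuum filtration onto glass fiber filters, and trapped radioactivity compared with control values to give percent displacement. Aconitine 1 μM as positive control.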

[2] = target: Sodium channel protein type 2 subunit alpha (Homo sapiens) (UniProt Q99250); assay: Inhibition of human Nav1.2 channel expressed in HEK293 cells assessed as blocked of sodium current elicited at +10 mV for 12 mins from holding potential -100 mV at 100 uM measured after washout by patch clamp method; type: cell-based; conditions: in the assay text read “12 ms” for “12 mins”
Procedure, shortened: (§1)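 Whole-cell patch clamp on HEK293 cells stably expressing human Nav1.2, grown in DMEM/F12 with 10% FBS, penicillin/streptomycin and G418 at 37 °C, 5% CO2. Step to +10 mV for 12 ms from −100 mV holding. Pipette contains CsCl/BAPTA (pH 7.4); bath contains 130 mM NaCl (pH 7.4). DMSO at most 0.3%, 20–22 °C, ≥75% series-resistance compensation. Compound at 100 μM, followed by washout; n = 4.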

[3] = target: Sodium channel protein type 2 subunit alpha (Homo sapiens) (UniProt Q99250); assay: Inhibition of human Nav1.2 channel expressed in HEK293 cells assessed as blocked of sodium current elicited at +10 mV for 12 mins from holding potential -100 mV at 100 uM by patch clamp method; type: cell-based; design: scale not given: the % may be the effect or the level left; conditions: in the assay text read “12 ms” for “12 mins”; procedure, shortened: as §1
[4] = Lipophilicity, log P of the compound; type: physicochemical; conditions: octanol/water
Procedure, shortened: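 logP calculated with a chemical properties tool, not measured.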

Chain of Sodium channel protein type 2 subunit alpha (Homo sapiens) (Q99250 whole entry, looked up): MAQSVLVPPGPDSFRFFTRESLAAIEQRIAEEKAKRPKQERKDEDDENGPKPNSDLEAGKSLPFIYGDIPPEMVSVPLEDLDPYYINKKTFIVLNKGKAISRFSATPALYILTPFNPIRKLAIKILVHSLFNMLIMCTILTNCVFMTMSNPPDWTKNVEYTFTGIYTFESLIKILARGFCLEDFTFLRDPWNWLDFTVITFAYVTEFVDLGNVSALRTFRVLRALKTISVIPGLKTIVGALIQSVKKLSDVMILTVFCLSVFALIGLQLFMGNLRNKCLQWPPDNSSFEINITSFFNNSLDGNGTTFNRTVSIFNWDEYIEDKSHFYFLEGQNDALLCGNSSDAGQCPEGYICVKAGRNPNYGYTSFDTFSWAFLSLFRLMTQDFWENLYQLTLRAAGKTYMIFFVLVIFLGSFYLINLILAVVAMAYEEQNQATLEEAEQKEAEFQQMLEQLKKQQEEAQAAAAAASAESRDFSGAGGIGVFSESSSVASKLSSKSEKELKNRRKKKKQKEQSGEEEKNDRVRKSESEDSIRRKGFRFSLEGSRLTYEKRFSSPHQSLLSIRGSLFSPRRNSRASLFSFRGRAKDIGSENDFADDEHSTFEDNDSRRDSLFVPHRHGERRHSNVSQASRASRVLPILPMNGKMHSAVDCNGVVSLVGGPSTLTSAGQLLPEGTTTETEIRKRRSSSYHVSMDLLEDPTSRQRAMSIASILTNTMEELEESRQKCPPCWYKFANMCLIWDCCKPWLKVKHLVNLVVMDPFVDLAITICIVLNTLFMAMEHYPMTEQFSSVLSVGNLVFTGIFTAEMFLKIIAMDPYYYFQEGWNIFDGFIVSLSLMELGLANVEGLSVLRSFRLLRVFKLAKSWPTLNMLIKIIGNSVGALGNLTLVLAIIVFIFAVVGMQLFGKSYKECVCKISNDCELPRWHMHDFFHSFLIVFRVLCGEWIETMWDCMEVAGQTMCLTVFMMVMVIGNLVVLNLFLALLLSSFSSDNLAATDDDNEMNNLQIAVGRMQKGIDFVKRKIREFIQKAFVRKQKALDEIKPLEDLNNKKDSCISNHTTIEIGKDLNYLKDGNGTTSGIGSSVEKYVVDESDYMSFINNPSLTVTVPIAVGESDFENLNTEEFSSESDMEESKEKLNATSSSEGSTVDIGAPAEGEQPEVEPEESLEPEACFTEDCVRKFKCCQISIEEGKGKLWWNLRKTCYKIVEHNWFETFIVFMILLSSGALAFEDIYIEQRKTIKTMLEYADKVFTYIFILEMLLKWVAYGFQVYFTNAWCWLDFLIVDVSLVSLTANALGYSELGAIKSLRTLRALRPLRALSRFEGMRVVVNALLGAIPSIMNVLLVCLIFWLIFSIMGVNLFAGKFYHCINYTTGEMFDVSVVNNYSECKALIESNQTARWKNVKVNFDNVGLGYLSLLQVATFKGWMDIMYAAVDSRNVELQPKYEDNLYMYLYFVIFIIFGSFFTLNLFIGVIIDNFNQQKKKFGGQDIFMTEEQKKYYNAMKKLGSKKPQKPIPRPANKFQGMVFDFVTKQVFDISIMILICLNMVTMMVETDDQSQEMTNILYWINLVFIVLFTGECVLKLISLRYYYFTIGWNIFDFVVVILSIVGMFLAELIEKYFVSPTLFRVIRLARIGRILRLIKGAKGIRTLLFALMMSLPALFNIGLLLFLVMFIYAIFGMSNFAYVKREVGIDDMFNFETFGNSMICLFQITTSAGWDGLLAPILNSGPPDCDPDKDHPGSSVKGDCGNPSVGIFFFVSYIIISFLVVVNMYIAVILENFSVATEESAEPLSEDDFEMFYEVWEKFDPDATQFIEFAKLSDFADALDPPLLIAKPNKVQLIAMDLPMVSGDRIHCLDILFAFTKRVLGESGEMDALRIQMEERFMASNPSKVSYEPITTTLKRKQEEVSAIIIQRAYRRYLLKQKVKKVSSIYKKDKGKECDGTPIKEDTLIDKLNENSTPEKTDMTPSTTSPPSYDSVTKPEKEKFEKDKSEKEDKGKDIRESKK

Row | SMILES | IC50 [1] [µM] | logP [4] | further results
1 | O=C1NC(=O)C2(CCc3ccccc32)N1 (stereo unspecified) | 2110 | – | –
2 | O=C1NC(=O)C2(CCCCc3ccccc32)N1 (stereo unspecified) | 251 | – | –
3 | CCCCC1(c2ccccc2)NC(=O)NC1=O (stereo unspecified) | 103 | – | –
4 | CCN(CC)CC(=O)Nc1ccc(C2(c3ccccc3)NC(=O)NC2=O)cc1 (stereo unspecified) | – | – | Activity (Rattus norvegicus): 50%
5 | CCCCC1(c2ccccc2C)NC(=O)NC1=O (stereo unspecified) | 225 | – | –
6 | CCCCCCCC(O)(C(N)=O)c1cc(C)c(NC(=O)CN(CC)CC)c(C)c1 (stereo unspecified) | – | – | Activity (Rattus norvegicus): 83%; Activity [2]: inactive; Activity [3]: 67.7%
7 | CCCCCCCCCC1(c2cc(C)c(NC(=O)CN(CC)CC)c(C)c2)NC(=O)NC1=O (stereo unspecified) | – | – | Activity (Rattus norvegicus): 69%
8 | CCN1C(=O)NC(=O)C1(C)c1ccccc1 (stereo unspecified) | 720 | – | –
9 | CCCCCCC1(c2cc(C)c(NC(=O)CN(CC)CC)c(C)c2)NC(=O)NC1=O (stereo unspecified) | – | – | Activity (Rattus norvegicus): 68%
10 | CCN(CC)CC(=O)Nc1c(C)cc(C(O)(C(N)=O)c2ccccc2)cc1C (stereo unspecified) | – | – | Activity (Rattus norvegicus): 16%
11 | CCCCOc1cc(C(=O)NCCN(CC)CC)c2ccccc2n1 [DIBUCAINE] | – | 3.77 | –
12 | CCCCCCC1(c2ccccc2)NC(=O)NC1=O (stereo unspecified) | 13 | – | –
13 | CCCCNc1ccc(C(=O)OCCN(C)C)cc1 [TETRACAINE] | – | 3.27 | –
14 | CCCCC1(c2ccc(C)cc2)NC(=O)NC1=O (stereo unspecified) | 95 | – | –
15 | COC(=O)[C@H]1[C@@H](OC(=O)c2ccccc2)C[C@@H]2CC[C@H]1N2C [COCAINE] | 49 | 1.82 | –
16 | CCCNC(C)C(=O)Nc1ccccc1C (stereo unspecified) [PRILOCAINE] | 53.7 | 2.18 | –
17 | CCCCCCCC(O)(C(N)=O)c1ccccc1 (stereo unspecified) | 9 | – | –
18 | CCOC(=O)c1ccc(N)cc1 [BENZOCAINE] | 910 | 1.39 | –
19 | CCN(CC)CCOC(=O)c1ccc(N)cc1 [PROCAINE] | 110 | 2.53 | –
20 | O=C1NC(=O)C2(CCCc3ccccc32)N1 (stereo unspecified) | 851 | – | –
21 | CCCCCC1(c2ccccc2)NC(=O)N(C)C1=O (stereo unspecified) | 39 | 2.96 | –

Row | SMILES | IC50 [1] [µM] | logP [4] | further results
22 | CCCC1(c2ccccc2)NC(=O)NC1=O (stereo unspecified) | 162 | – | –
23 | O=C1NC(=O)C2(CCCCCc3ccccc32)N1 (stereo unspecified) | 251 | – | –
24 | CCCCCCCC1(c2cc(C)c(NC(=O)CN(CC)CC)c(C)c2)NC(=O)NC1=O (stereo unspecified) | – | – | Activity (Rattus norvegicus): 71%
25 | CC1CCCCN1CCCOC(=O)c1ccccc1 (stereo unspecified) [PIPEROCAINE] | 12.9 | 3.01 | –
26 | CCCCCCCCCC(O)(C(N)=O)c1cc(C)c(NC(=O)CN(CC)CC)c(C)c1 (stereo unspecified) | – | – | Activity (Rattus norvegicus): 63%
27 | CCOc1ccc(C(=O)OCCN(CC)CC)cc1 [PARETHOXYCAINE] | 24 | 2.74 | –
28 | CCCN(CC)C(CC)C(=O)Nc1c(C)cccc1C (stereo unspecified) [ETIDOCAINE] | – | 3.87 | –
29 | O=C1NC(=O)C(c2ccccc2)(C2CCCCC2)N1 (stereo unspecified) | 58 | – | –
30 | CCCCCCCCC1(c2ccccc2)NC(=O)NC1=O (stereo unspecified) | 5 | 4.96 | –
31 | CCN(CC)CC(=O)Nc1c(C)cc(C2(c3ccccc3)NC(=O)NC2=O)cc1C (stereo unspecified) | – | – | Activity (Rattus norvegicus): 49%
32 | CCCOc1cc(N)ccc1C(=O)OCCN(CC)CC [PROPOXYCAINE HYDROCHLORIDE] | 24 | 2.42 | –
33 | CCN(CC)CC(=O)Nc1ccc(C(O)(C(N)=O)c2ccccc2)cc1 (stereo unspecified) | – | – | Activity (Rattus norvegicus): 4%
34 | CCCCC1(c2cccc(C)c2)NC(=O)NC1=O (stereo unspecified) | 58 | – | –
35 | O=C1C(c2ccccc2)N2CCCCN1C2=O (stereo unspecified) | 700 | 2.01 | –
36 | O=C1C(c2ccccc2)N2CCCCCN1C2=O (stereo unspecified) | 427 | 2.51 | –
37 | CC12C(=O)NC(=O)N1CCc1ccccc12 (stereo unspecified) | 250 | – | –
38 | CCCCCCCC1(c2ccccc2)NC(=O)NC1=O (stereo unspecified) | 5 | – | –
39 | CC(CNC1CCCCC1)OC(=O)c1ccccc1 (stereo unspecified) [HEXYLCAINE] | 7.1 | 3.34 | –
40 | CCCOc1ccc(C(=O)OCCN(CC)CC)cc1N [PROPARACAINE] | 2 | 2.42 | –
41 | O=C1NC(=O)C(c2ccccc2)(c2ccccc2)N1 [PHENYTOIN] | 40 | – | –
